Source: PubChem BioAssay
NPY Y1 blocker = NPY-Y1 receptor antagonists, primary screen, cell-based; HEK293-CNG Y1 cells, membrane potential fluorescence; NPY at EC95, then isoproterenol; inhibition, % at 3.6 µM; actives 1% (n = 200,000); AID 1040, 2008;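 active = inhibition above the campaign mean inhibition of all tested compounds plus 3 SD, cut at about 20% in these data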;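 also: 0% = DMSO wells given NPY plus isoproterenol and 100% = isoproterenol alone without NPY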
Target sequence (P25929 whole entry, looked up): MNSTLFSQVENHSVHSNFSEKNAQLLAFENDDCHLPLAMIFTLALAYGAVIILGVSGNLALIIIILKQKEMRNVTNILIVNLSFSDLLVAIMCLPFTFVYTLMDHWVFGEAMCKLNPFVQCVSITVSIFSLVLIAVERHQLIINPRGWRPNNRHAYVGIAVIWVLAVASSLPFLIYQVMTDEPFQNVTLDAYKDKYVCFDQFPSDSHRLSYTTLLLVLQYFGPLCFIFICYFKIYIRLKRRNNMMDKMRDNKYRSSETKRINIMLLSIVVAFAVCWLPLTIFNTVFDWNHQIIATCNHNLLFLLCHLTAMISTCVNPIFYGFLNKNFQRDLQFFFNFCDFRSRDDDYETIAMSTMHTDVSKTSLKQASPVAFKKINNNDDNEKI
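Assay system: HEK293 Y1/CNG channel cell line; Doses: single compound dose of 3.6 µM, 0.4% DMSO; Timing: dye 3 h, compound 60 min room temperature, stimulation 45 min; Technique: Membrane-potential fluorescent dye readout; Measure: % inhibition of NPY effect.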
NPY Y2 blocker = NPY-Y2 receptor antagonists, primary screen, cell-based; Neuropeptide Y receptor type 2 (Homo sapiens), P49146; NPY-Y2 expressing cells, antagonist mode; actives 0.99% (n = 140,000); AID 793, 2007; inhibition, % at 2.7 µM; in the data active = inhibition above about 17%;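 also: 0% = vehicle with agonist challenge and 100% = reference antagonist with challenge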
NPY-Y2 PAM-ag = NPY-Y2 potentiators or agonists, primary screen, cell-based | cells expressing NPY-Y2, potentiator/agonist read-out | activation, % at 3.6 µM | actives 0.45% (n = 220,000) | AID 1359, 2008; in the data active = activation above about 27%;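 also: cells stimulated with NPY near EC25 plus isoproterenol at EC100; 0% = vehicle plus submaximal agonist and 100% = vehicle plus saturating agonist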
NPY1 pot ag = NPY-Y1 receptor potentiators or agonists, primary screen, cell-based; NPY-Y1 expressing cells, potentiator/agonist activation; activation, % at 3.6 µM; actives 0.37% (n = 220,000); in the data active = activation above about 33%, passing the limit was not always enough;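 also: cells stimulated with NPY at EC10 then isoproterenol at EC100; 0% = low agonist plus stimulus and 100% = saturating agonist plus stimulus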
NPY1 antag ctr = NPY-Y1 receptor antagonists, selectivity check, counter-screen for NPY-Y2 antagonist project, cell-based | shares compounds with NPY Y2 blocker | cell-based NPY-Y1 antagonism counterscreen | inhibition, % at 3.6 µM | actives 19% (n = 710) | AID 1256, 2008; in the data active = inhibition above about 20%;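 also: cells challenged with NPY then isoproterenol with cAMP sensed through a CNG channel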
NPY-Y2 ant conf = NPY-Y2 receptor antagonists, retest of hits, confirmation, HEK293-CNG cells, membrane potential fluorescence, triplicate; HEK293 NPY-Y2 CNG channel; shares compounds with NPY Y2 blocker; inhibition, % at 2.8 µM; AID 1257, 2008; actives 32% (n = 710);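 active = mean inhibition of triplicate wells above the hit cutoff set in the primary screen, cut at about 17% in these data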;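 also: 0% = DMSO with NPY challenge and 100% = BIIE0246 high control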
* hit, by the source's call; / = no result shown. Rows were chosen to be rich in hits. Some 1.9% of all compounds tested hit in one or more screens of this group.

SMILES	NPY Y1 blocker	NPY Y2 blocker	NPY-Y2 PAM-ag	NPY1 pot ag	NPY1 antag ctr	NPY-Y2 ant conf
COc1ccc2sc(N3C(=O)CC(Cc4cccc(C)c4)C3=O)nc2c1 (stereo not given)	10.6	27.2*	-26.6	-25.3	11.8	8.5
CC1=CC(C)(C)N(S(=O)(=O)c2ccc(C)cc2)c2ccccc21	19.9	20.4*	-11.3	6.4	31.1*	26.5*
Cc1cc(C)n2nc(SCCCC(=O)c3ccc(F)cc3)nc2n1	4.9	/	-10.2	-0.9	/	/
Cc1cc(C(=O)OCC(=O)c2cccs2)c2ccccc2n1	-4.3	/	-15.8	-2.5	/	/
CCOc1ccc(OCCSc2nnnn2C2CCCCC2)cc1	18.8	17.4*	-21.9	-20.8	9.3	14.1
COc1cc(C2=NC(CO)(CO)CO2)cc(OC)c1OC	-0.5	/	-7.1	3.3	/	/
COc1ccc(/C=N/NC(=O)CN(CCc2ccccc2)S(=O)(=O)c2ccc(NC(C)=O)cc2)cc1OC	-0.7	18.0*	-4.9	-9.7	10.8	44.5*
Cc1ccc(NC(=S)NCc2ccc3c(c2)OCO3)c(C)c1	6.0	20.6*	-19.6	-9.4	7.1	10.3
CC(C)N1CN(c2ccccc2)C(=S)N(c2ccccc2)C1	/	/	19.5	19.7	/	/
Clc1ccc(OCCOCCOc2cccc3cccnc23)c(Br)c1	1.4	18.2*	-16.5	-66.0	23.9*	53.4*
CN1CCN(S(=O)(=O)c2cccc(C(=O)NCc3ccccc3Cl)c2)CC1	-1.1	/	0.8	3.0	/	/
CCN(CC)S(=O)(=O)c1cccc(-c2n[nH]c(=S)n2/N=C/c2ccc(Br)cc2)c1	8.3	19.1*	-0.5	-23.9	8.7	8.1
CN(c1ccc(C(=O)NCCSCc2ccc(Cl)cc2)cc1)S(=O)(=O)c1ccccc1	7.6	11.0	10.2	-22.6	/	/
CN(c1ccccc1C(=O)NC1CC2CCC1C2)S(=O)(=O)c1ccccc1 (stereo not given)	5.8	2.4	-0.7	-21.5	/	/
COc1ccccc1CNC(=O)CSc1ccc(C)cc1	5.5	27.8*	12.8	-19.9	0.3	3.7
O=c1c2ccccc2nnn1CSc1ccccc1	0.8	23.9*	0.1	13.4	5.6	1.8
COc1ccc(/C=C/C(O)=C2/C(=O)N(C)C3(C)CC2c2ccccc2O3)cc1 (stereo not given)	10.9	21.2*	1.8	-30.0	15.7	11.3
Cc1ccc(-n2ncc3c(=O)[nH]c(SCC(=O)N4CCOCC4)nc32)cc1	3.1	-1.2	16.1	-8.7	/	/
O=c1c2ccccc2nc2c3ccccc3c(NCCN3CCOCC3)nn12	13.8	20.4*	-17.8	-40.3	16.9	24.6*
CC1CCN(c2nc(-c3cccnc3)nc3scc(-c4ccccc4)c23)CC1	0.9	0.2	10.6	10.1	/	/
Fc1ccc(C(c2nnnn2Cc2cccs2)N2CCN(c3ccccc3)CC2)cc1 (stereo not given)	9.3	19.3*	-4.0	-60.5	13.9	5.1
CCC(C)(C(=O)NC1CCCC1)N(Cc1ccco1)C(=O)c1ccccn1 (stereo not given)	17.8	22.8*	-13.1	-14.3	13.9	8.1
O=C(Nc1ccc(Cl)cc1F)c1ccc(COc2c(F)c(F)c(F)c(F)c2F)o1	15.0	16.0	-19.6	-21.5	/	/
Cc1cccc(NC(=S)NNC(=S)NCc2ccccc2)c1	10.2	29.1*	-7.4	18.7	16.8	22.3*
Cc1ccccc1C(=O)NC1CCN(C(=O)Nc2ccccc2Cl)CC1	-0.9	/	-8.6	-1.7	/	/
SMILES	NPY Y1 blocker	NPY Y2 blocker	NPY-Y2 PAM-ag	NPY1 pot ag	NPY1 antag ctr	NPY-Y2 ant conf
CCOC(=O)c1c(-c2ccc(C)o2)csc1NC(=O)CSc1nnc(C)s1	17.1	18.4*	-21.9	-22.1	12.6	15.7
Cc1ccc(S(=O)(=O)CC(=O)c2cc(C)c(O)c(C)c2)cc1	-0.8	/	-15.3	-22.3	/	/
COc1ccc(-n2nc(C(=O)Nc3ccc4c(c3)OCO4)c3ccccc3c2=O)cc1	0.5	22.9*	-6.9	-9.1	12.2	20.9*
Cc1cccc(NC(=O)c2sc(Cl)nc2C)c1C	-3.2	17.9*	0.9	1.8	-1.2	1.7
COC(=O)Nc1nc(-c2ccccc2)c(C(=O)c2ccc(Cl)cc2)s1	6.0	5.9	-23.6	-12.6	/	/
C[N+]1(CC(O)COCC2COc3ccccc3O2)CCOCC1 (stereo not given)	3.3	/	-2.3	-22.0	/	/
CCn1c(O)c(N=NC(=O)c2ccc(CSc3nncn3C)cc2)c2ccccc21	1.1	0.9	5.8	24.5	/	/
CCOc1nc(SCCOc2ccccc2)nc(N(C)C)n1	-0.2	23.4*	-7.5	-19.7	10.3	12.8
OC[C@@H](O)C1OC2NC(=S)OC2C1O (stereo not given in full)	-2.6	/	-21.9	-4.4	/	/
CCOC(=O)c1nn(-c2ccccc2)c(C#N)c1N	-6.6	/	-5.8	-13.6	/	/
COc1ccc(C2(CNC(=O)c3cccc([N+](=O)[O-])c3)CCOCC2)cc1	-3.7	17.5*	-3.0	-26.1	-1.1	2.6
CCOC(=O)c1c(NC(=O)CSc2nnc(C)c(=O)[nH]2)sc2c1CCCC2	13.5	13.1	-26.4	7.1	/	/
CCOc1ccc(N(CCCCO)C(=S)NC(=O)c2ccc(C)c(Br)c2)cc1	4.0	/	-3.0	-12.6	/	/
CC1CCN(CCCNC(=O)c2ccc(CSCc3cccc(Cl)c3)o2)CC1	12.1	17.4*	-7.1	-24.5	9.0	12.5
CCOc1ccccc1NS(=O)(=O)c1cn(C)c(=O)n(C)c1=O	/	/	-2.7	7.5	/	/
COC(=O)C1=C(C)NC(C)=C(C(=O)OC)C1C(=O)OC(C)C(=O)c1ccccc1 (stereo not given)	1.9	/	3.9	-11.8	/	/
Cc1ccc(C(=O)N2CCN(c3ccc(NC(=O)COc4ccccc4C)cc3)CC2)cc1	-10.4	/	12.3	31.4	/	/
O=C(c1ccccc1)c1ccc(OCC(O)CN2CCCCC2)cc1 (stereo not given)	5.5	4.6	-20.1	3.4	/	/
CC1=NN(c2ccccc2)C(=O)/C1=C\c1ccc(Br)s1	4.9	17.1*	-1.8	-31.8	30.5*	33.5*
CCN(CC)C(=O)c1sc(NC(=O)C(Sc2ccccc2)c2ccccc2)c(C(=O)OC(C)C)c1C (stereo not given)	2.2	8.7	-1.0	-5.0	/	/
Cn1cc(CCNC(=O)CC2C(=O)NCCN2CC(c2ccccc2)c2ccccc2)cn1 (stereo not given)	/	/	0.2	13.5	/	/
COc1ccc(C(C(=O)NC2CCCC2)N(C(=O)c2ccoc2C)c2ccc(C)cc2)cc1 (stereo not given)	19.7	18.6*	-19.1	-16.6	6.5	3.6
O=c1c2ccccc2nc(SCc2ccccc2)n1Cc1ccco1	-2.1	2.4	-8.0	-6.6	/	/
O=C(O)CCNS(=O)(=O)c1ccc2c(c1)Cc1ccccc1-2	4.5	27.4*	-29.9	-18.6	8.0	10.4
O=C1N=C(N2CCCC2)S/C1=C\C=C\c1ccccc1	/	/	22.6	4.1	/	/
